Test results published in ChEMBL document CHEMBL3856216, “Development of 4,5-dihydro-benzodiazepinone derivatives as a new chemical series of BRD4 inhibitors” (Eur J Med Chem, 2016).
Activity calls are given as the source filed them. The rule behind the calls is not given here.

How the values were obtained:
[1] = target: T1, Bromodomain-containing protein 4 (Homo sapiens, UniProt O60885); test: Inhibition of human His-tagged BRD4 BD1 (49 to 170 residues) at 30 uM using H-SGRGK(Ac)GGK(Ac)GLGK-(Ac)GGAK(Ac)RHRK(Biotin)-OH as substrate preincubated for 30 mins followed by substrate addition measured after 30 mins by TR-FRET assay relative to control
How it was run: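 BRD4 bromodomain 1 was tested using a TR-FRET assay kit. Percent inhibition was measured at a single concentration of 30, in triplicate, and reported as mean ± SD.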

[2] = (§1) Cytotoxicity against human U937 cells assessed as decrease in cell viability after 24 hrs by MTT assay; type: functional, cell-based; conditions: U-937, 24 h
[3] = (§2) Cytotoxicity against human HL60 cells assessed as decrease in cell viability after 24 hrs by MTT assay; type: functional, cell-based; conditions: HL-60, 24 h
[4] = Cytotoxicity against human MV4-11 cells assessed as decrease in cell viability after 24 hrs by MTT assay; type: functional, cell-based; conditions: MV4-11, 24 h
[5] = target: T1, Bromodomain-containing protein 4; test: Inhibition of human BRD4 BD2 (342 to 460 residues) at 30 uM preincubated for 30 mins followed by substrate addition measured after 30 mins by TR-FRET assay relative to control
How it was run: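 BRD4 BD2 percent inhibition was measured at a single concentration of 30, in triplicate, and reported as mean ± SD.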

[6] = target: T1, Bromodomain-containing protein 4; test: Inhibition of human His-tagged BRD4 BD1 (49 to 170 residues) using H-SGRGK(Ac)GGK(Ac)GLGK-(Ac)GGAK(Ac)RHRK(Biotin)-OH as substrate preincubated for 30 mins followed by substrate addition measured after 30 mins by TR-FRET assay
[7] = target: T1, Bromodomain-containing protein 4; test: Inhibition of human BRD4 BD2 (342 to 460 residues) at 30 uM preincubated for 30 mins followed by substrate addition measured after 30 mins by TR-FRET assay
U-937 = test: as §1; type: functional, cell-based
HL-60 [8] = test: as §2; type: functional, cell-based
HL-60 [9] = test: Induction of morphological changes in human HL60 cells at 1 to 10 uM after 24 hrs by Hoechst 33258 staining-based fluorescence microscopy; type: functional, cell-based
How it was run: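 HL-60 cells were cultured with different concentrations and stained with Hoechst 33258. Apoptotic nuclear morphology was examined under an inverted microscope.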

HL-60 [10] = test: Induction of apoptosis in human HL60 cells assessed as early apoptotic cells at 1 uM by annexin V-FITC/propidium iodide staining-based flow cytometric analysis (reference value: 8.23%); type: functional
HL-60 [11] = test: Induction of apoptosis in human HL60 cells assessed as late apoptotic cells at 1 uM by annexin V-FITC/propidium iodide staining-based flow cytometric analysis (reference value: 6.92%); type: functional
HL-60 [12] = test: Induction of apoptosis in human HL60 cells assessed as necrotic cells at 1 uM by annexin V-FITC/propidium iodide staining-based flow cytometric analysis (reference value: 0.13%); type: functional
HL-60 [13] = test: Induction of apoptosis in human HL60 cells assessed as viable cells at 1 uM by annexin V-FITC/propidium iodide staining-based flow cytometric analysis (reference value: 84.22%); type: functional; conditions: read-out: Activity
HL-60 [14] = test: Induction of apoptosis in human HL60 cells assessed as early apoptotic cells at 5 uM by annexin V-FITC/propidium iodide staining-based flow cytometric analysis (reference value: 8.23%); type: functional
HL-60 [15] = test: Induction of apoptosis in human HL60 cells assessed as late apoptotic cells at 5 uM by annexin V-FITC/propidium iodide staining-based flow cytometric analysis (reference value: 6.92%); type: functional
HL-60 [16] = test: Induction of apoptosis in human HL60 cells assessed as necrotic cells at 5 uM by annexin V-FITC/propidium iodide staining-based flow cytometric analysis (reference value: 0.13%); type: functional
HL-60 [17] = test: Induction of apoptosis in human HL60 cells assessed as viable cells at 5 uM by annexin V-FITC/propidium iodide staining-based flow cytometric analysis (reference value: 84.22%); type: functional; conditions: read-out: Activity
HL-60 [18] = test: Induction of apoptosis in human HL60 cells assessed as early apoptotic cells at 10 uM by annexin V-FITC/propidium iodide staining-based flow cytometric analysis (reference value: 8.23%); type: functional
HL-60 [19] = test: Induction of apoptosis in human HL60 cells assessed as late apoptotic cells at 10 uM by annexin V-FITC/propidium iodide staining-based flow cytometric analysis (reference value: 6.92%); type: functional
HL-60 [20] = test: Induction of apoptosis in human HL60 cells assessed as necrotic cells at 10 uM by annexin V-FITC/propidium iodide staining-based flow cytometric analysis (reference value: 0.13%); type: functional
HL-60 [21] = test: Induction of apoptosis in human HL60 cells assessed as viable cells at 10 uM by annexin V-FITC/propidium iodide staining-based flow cytometric analysis (reference value: 84.22%); type: functional; conditions: read-out: Activity
[22] = Induction of apoptosis in human HL60 cells assessed as upregulation of Bax expression at 1 to 10 uM after 24 hrs by Western blot method; type: functional, cell-based; conditions: HL-60
How it was run: (§3)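 HL-60 cells were treated for 24 h. Lysates were then immunoblotted for Bax, Bcl-2, pro-caspase 3, active caspase 3 and Brd4.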

HL-60 [23] = test: Induction of apoptosis in human HL60 cells assessed as downregulation of Bcl-2 expression at 1 to 10 uM after 24 hrs by Western blot method; type: functional, cell-based; how it was run: as §3
HL-60 [24] = test: Induction of apoptosis in human HL60 cells assessed as caspase-3 cleavage at 1 to 10 uM after 24 hrs by Western blot method; type: functional, cell-based; how it was run: as §3
[25] = Downregulation of BRD4 expression in human HL60 cells at 1 to 10 uM after 24 hrs by Western blot method; type: functional, cell-based; conditions: HL-60; how it was run: as §3

## O=C1CCN(C(=O)c2cccnc2)c2ccccc2N1
[1]
  inhibition: 45.2%

## COc1ccccc1S(=O)(=O)Nc1ccc2c(c1)CN(C)C(=O)N2
[2]
  IC50: > 20 µM
[3]
  IC50: 2.19 µM
[4]
  IC50: 7.75 µM

## O=C1CCCc2c1ccn2C(=O)c1cccc(-c2ccccc2)c1
[1]
  inhibition: 32.1%

## CC1C(=O)Nc2ccccc2N1C(=O)c1ccc2ccccc2c1 (stereo not drawn)
[1]
  inhibition: < 20%

## CC1C(=O)Nc2ccccc2N1C(=O)c1ccccc1 (stereo not drawn)
[1]
  inhibition: < 20%

## Cc1noc(C)c1NC(=O)c1cccnc1
[1]
  inhibition: 32.6%

## COc1cc(C(=O)Nc2c(C)noc2C)cc(-c2ccccc2)c1
[1]
  inhibition: 64.5%
[5]
  inhibition: 36.3%
[6]
  IC50: 8.24 µM
[7]
  IC50: > 20 µM
[2]
  IC50: > 20 µM
[3]
  IC50: 17.1 µM
[4]
  IC50: 19.2 µM

## CC1C(=O)Nc2ccccc2N1C(=O)c1cccnc1 (stereo not drawn)
[1]
  inhibition: < 20%

## O=C1CCN(C(=O)c2ccccc2)c2ccccc2N1
[1]
  inhibition: 32.4%

## O=C1CCCc2c1ccn2C(=O)c1cccnc1
[1]
  inhibition: 34.2%

## COc1cc(OC)c2c(=O)[nH]c(-c3cc(C)c(OCCO)c(C)c3)nc2c1 [APABETALONE]
[2]
  IC50: > 20 µM
[3]
  IC50: > 20 µM
[4]
  IC50: > 20 µM

## CC1C(=O)Nc2ccccc2N1C(=O)c1cccc(-c2ccccc2)c1 (stereo not drawn)
[1]
  inhibition: 72.4%
[5]
  inhibition: 23.1%
[6]
  IC50: 7.42 µM
[7]
  IC50: > 20 µM
[2]
  IC50: > 20 µM
[3]
  IC50: 11.4 µM
[4]
  IC50: 13.2 µM

## COc1cc(C(=O)n2ccc3c2CCCC3=O)cc(-c2ccccc2)c1
[1]
  inhibition: 22.8%

## Cc1noc(C)c1NC(=O)c1cccc(-c2ccccc2)c1
[1]
  inhibition: 46.2%

## Cc1noc(C)c1NC(=O)c1ccccc1
[1]
  inhibition: < 20%

## COc1cc(C(=O)N2c3ccccc3NC(=O)C2C)cc(-c2ccccc2)c1 (stereo not drawn)
[1]
  inhibition: 88.7%
[5]
  inhibition: 36.2%
[6]
  IC50: 6.25 µM
[7]
  IC50: > 20 µM
[2]
  IC50: > 20 µM
[3]
  IC50: 9.25 µM
[4]
  IC50: 17.6 µM

## O=C1CCN(C(=O)c2ccc3ccccc3c2)c2ccccc2N1
[1]
  inhibition: 25.3%

## O=C1CCN(C(=O)c2cccc(-c3ccccc3)c2)c2ccccc2N1
[1]
  inhibition: 96.1%
[5]
  inhibition: 54.2%
[6]
  IC50: 1.25 µM
[7]
  IC50: 11.2 µM
[2]
  IC50: > 20 µM
U-937
  Activity: Dose-dependent effect
[3]
  IC50: 4.02 µM
HL-60 [8]
  Activity: Dose-dependent effect
[4]
  IC50: 4.21 µM
HL-60 [9]
  Activity: Active
HL-60 [10]
  Activity: 10.15%
HL-60 [11]
  Activity: 8.32%
HL-60 [12]
  Activity: 0.11%
HL-60 [13]
  viability at 1 µM: 81.4%
HL-60 [14]
  Activity: 21.63%
HL-60 [15]
  Activity: 32.51%
HL-60 [16]
  Activity: 0.9%
HL-60 [17]
  viability at 5 µM: 45%
HL-60 [18]
  Activity: 17.73%
HL-60 [19]
  Activity: 45.46%
HL-60 [20]
  Activity: 1.96%
HL-60 [21]
  viability at 10 µM: 34.9%
[22]
  Activity: Active
HL-60 [23]
  Activity: Active
HL-60 [24]
  Activity: Active
[25]
  Activity: Active

## O=C1CCCc2c1ccn2C(=O)c1ccc2ccccc2c1
[1]
  inhibition: 23.1%

## COc1cc(C(=O)N2CCC(=O)Nc3ccccc32)cc(-c2ccccc2)c1
[1]
  inhibition: 88.8%
[5]
  inhibition: 67.1%
[6]
  IC50: 2.74 µM
[7]
  IC50: 9.14 µM
[2]
  IC50: 18.2 µM
[3]
  IC50: 8.24 µM
[4]
  IC50: 9.61 µM

## O=C1CCCc2c1ccn2C(=O)c1ccccc1
[1]
  inhibition: < 20%

## Cc1noc(C)c1NC(=O)c1ccc2ccccc2c1
[1]
  inhibition: 23.1%

## Cc1sc2c(c1C)C(c1ccc(Cl)cc1)=N[C@@H](CC(=O)OC(C)(C)C)c1nnc(C)n1-2
[2]
  IC50: > 20 µM
[3]
  IC50: 5.3 µM
[4]
  IC50: 6.4 µM
